For this test, the target named is T1, OR5K1 (Homo sapiens) (UniProt Q8NHB7).
T1 sequence (whole entry): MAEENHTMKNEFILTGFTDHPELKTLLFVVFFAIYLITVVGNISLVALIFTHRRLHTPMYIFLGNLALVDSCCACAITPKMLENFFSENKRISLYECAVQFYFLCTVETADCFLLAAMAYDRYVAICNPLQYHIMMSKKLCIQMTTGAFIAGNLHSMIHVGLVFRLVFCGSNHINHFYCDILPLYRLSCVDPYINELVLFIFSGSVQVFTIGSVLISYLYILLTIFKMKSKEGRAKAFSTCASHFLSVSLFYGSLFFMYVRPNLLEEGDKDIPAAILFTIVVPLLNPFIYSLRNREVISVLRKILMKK
The settings on record: stereoisomer not certain. In short, it runs like this: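 Values were gathered from published papers (main text and supplementary material), with extra details requested from the original authors when needed, and checked for typos and inconsistencies. Each receptor–molecule pair is called responsive (active) if the original authors judged the measured signal statistically different from baseline, and non-responsive (inactive) otherwise. Assay methods varied by source, often transient mammalian cell-line luciferase assays. Recorded details include cell line, G-protein, co-transfected protein and tags.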
On to `Cc1occc1S`, for which the “odorant receptor agonist call” value is “inactive”.

As for `CCCCCCCCCC(=O)[O-].[H+]`, the “odorant receptor agonist call” value is “inactive”.

For the molecule `CCCCCCC=CC=O`, the “odorant receptor agonist call” value is “inactive”.

As for `CCC=CCCC=CCO`, the “odorant receptor agonist call” value was “inactive”.

On to `CCCCCCCC(=O)OCC`, for which the “odorant receptor agonist call” value was “inactive”.

Take `CCCCCC=CC=CC=O`: the “odorant receptor agonist call” value was “inactive”.

For the molecule `Cc1ccc(O)cc1`, the “odorant receptor agonist call” value was “inactive”.

Regarding `CC(C)CCO`, the “odorant receptor agonist call” value is “inactive”.

For the molecule `CCCCC1CCC(=O)O1` (configuration not stated), the “odorant receptor agonist call” value is “inactive”.

Turning to `CCOC(C)OCC`, the “odorant receptor agonist call” value was “inactive”.

With `C=C(C)c1ccc(C)cc1`, the “odorant receptor agonist call” value was “inactive”.

On to `CCOC(=O)c1ccccc1`, for which the “odorant receptor agonist call” value is “inactive”.

On to `CCCC(=O)OCC`, for which the “odorant receptor agonist call” value is “inactive”.

As to `CCCCC(C)CCC(=O)O` (configuration not stated), the “odorant receptor agonist call” value was “inactive”.

`CCC(=O)O`: the “odorant receptor agonist call” value was “inactive”.

For `CC(=O)C1=NCCS1`, the “odorant receptor agonist call” value is “inactive”.

`C=C(C)C1CC=C(C)CC1` (configuration not stated): the “odorant receptor agonist call” value is “inactive”.

Take `C=Cc1ccc(O)cc1`: the “odorant receptor agonist call” value was “inactive”.

For `CCCCCCCC(=O)[O-].[H+]`, the “odorant receptor agonist call” value was “inactive”.

Regarding `CCCc1ccc(O)c(OC)c1`, the “odorant receptor agonist call” value was “inactive”.

As for `CSCCCO`, the “odorant receptor agonist call” value was “inactive”.

Consider `CCOC(=O)C(C)CC` (configuration not stated), for which the “odorant receptor agonist call” value was “inactive”.

`CCC(C)c1nccnc1OC` (configuration not stated): the “odorant receptor agonist call” value was “active”.

Take `CCO`: the “odorant receptor agonist call” value was “inactive”.

Turning to `COC1=C(C)OC(C)C1=O` (configuration not stated), the “odorant receptor agonist call” value is “active”.

Take `C=C1CCC2(C(C)C)CC12` (configuration not stated): the “odorant receptor agonist call” value was “inactive”.

As to `CCCCCC1CCC(=O)O1` (configuration not stated), the “odorant receptor agonist call” value is “inactive”.

On to `CCCCCc1ccccn1`, for which the “odorant receptor agonist call” value is “inactive”.

As to `CCCSSCCC`, the “odorant receptor agonist call” value was “inactive”.

As for `CCOC(=O)C(C)C`, the “odorant receptor agonist call” value is “inactive”.

`CC(C)(S)CCOC=O`: the “odorant receptor agonist call” value was “inactive”.

Regarding `CCC=CCCC=CC=O`, the “odorant receptor agonist call” value is “inactive”.
